Data taken from ChEMBL document CHEMBL4715828, “Identification of N-benzyltetrahydroisoquinolines as novel anti-neuroinflammatory agents” (2018).
The source made the active and inactive calls. No cut-off for these calls is given here.

Legend:
[1] = tested on: BV-2; assay: Anti-neuroinflammatory activity in mouse BV2 cells assessed as inhibition of LPS-induced TNF-alpha production by measuring TNF-alpha level at 50 uM preincubated for 1 hr followed by LPS stimulation and measured after 24 hrs by ELISA (reference value: 100 +/- 0%); format: functional; conditions: time 25 hrs
Method in brief: (§1)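 BV2 murine microglia in DMEM:F-12 (1:1) with 10% heat-inactivated FBS and penicillin/streptomycin, 5% CO2, seeded at 5 x 10^5 cells/mL in 12-well plates and attached overnight. Compound in DMSO (0.1% v/v final) added 1 h before LPS (E. coli O55:B5, 100 ng/mL) for 24 h. Medium centrifuged, then assayed by ELISA. Values are % of LPS, mean ± SEM, three experiments.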

[2] = tested on: BV-2; assay: Anti-neuroinflammatory activity in mouse BV2 cells assessed as inhibition of LPS-induced TNF-alpha production preincubated for 1 hr followed by LPS treatment and measured after 24 hrs by ELISA; format: functional, cell-based; conditions: dose 12-50 µM, time 25.0 hrs; method in brief: as §1
[3] = tested on: Microglia; assay: Anti-neuroinflammatory activity in primary mouse microglia cells assessed as reduction in LPS-induced IL-12p40 mRNA expression at 100 uM preincubated for 1 hr followed by LPS treatment for 2 hrs by qPCR analysis; format: functional, cell-based; conditions: time 3.0 hrs
Method in brief: (§2)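 Primary microglia come from cortical cells of 1-2-day neonatal mice, grown in DMEM/F12 with 10% FBS and 2 mM glutamine, plus 5 ng/ml GM-CSF from day 3. Cells shaken off at day 13-14, plated at 5 x 10^5 cells/mL and attached overnight. Compound given 1 h before LPS 100 ng/mL for 2 or 4 h, then RNA extracted and qPCR run. Mean ± SEM, three experiments.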

[4] = tested on: Microglia; assay: Anti-neuroinflammatory activity in primary mouse microglia cells assessed as reduction in LPS-induced IL6 mRNA expression at 100 uM preincubated for 1 hr followed by LPS treatment for 2 hrs by qPCR analysis; format: functional, cell-based; conditions: time 3.0 hrs; method in brief: as §2
[5] = tested on: BV-2; assay: Anti-neuroinflammatory activity in mouse BV2 cells assessed as inhibition of LPS-induced IL-6 production preincubated for 1 hr followed by LPS treatment and measured after 24 hrs by ELISA; format: functional, cell-based; conditions: dose 25-50 µM, time 25.0 hrs; method in brief: as §1
[6] = tested on: Microglia; assay: Anti-neuroinflammatory activity in primary mouse microglia cells assessed as reduction in LPS-induced IL-12p35 mRNA expression at 100 uM preincubated for 1 hr followed by LPS treatment for 4 hrs by qPCR analysis; format: functional, cell-based; conditions: time 5.0 hrs; method in brief: as §2
[7] = tested on: Microglia; assay: Anti-neuroinflammatory activity in primary mouse microglia cells assessed as reduction in LPS-induced IL-12p40 mRNA expression at 100 uM preincubated for 1 hr followed by LPS treatment for 4 hrs by qPCR analysis; format: functional, cell-based; conditions: time 5.0 hrs; method in brief: as §2
[8] = tested on: Microglia; assay: Anti-neuroinflammatory activity in primary mouse microglia cells assessed as reduction in LPS-induced IL-23p19 mRNA expression at 100 uM preincubated for 1 hr followed by LPS treatment for 4 hrs by qPCR analysis; format: functional, cell-based; conditions: time 5.0 hrs; method in brief: as §2
[9] = tested on: Microglia; assay: Anti-neuroinflammatory activity in primary mouse microglia cells assessed as reduction in LPS-induced IL6 mRNA expression at 100 uM preincubated for 1 hr followed by LPS treatment for 4 hrs by qPCR analysis; format: functional, cell-based; conditions: time 5.0 hrs; method in brief: as §2
[10] = tested on: Microglia; assay: Anti-neuroinflammatory activity in primary mouse microglia cells assessed as reduction in LPS-induced TNF mRNA expression at 100 uM preincubated for 1 hr followed by LPS treatment for 4 hrs by qPCR analysis; format: functional, cell-based; conditions: time 5.0 hrs; method in brief: as §2
[11] = tested on: BV-2; assay: Anti-neuroinflammatory activity in mouse BV2 cells assessed as inhibition of LPS-induced nitrite production preincubated for 1 hr followed by LPS treatment and measured after 24 hrs by Griess assay; format: functional, cell-based; conditions: dose 6-50 µM, time 25.0 hrs
Method in brief: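 BV2 cells seeded at 5 x 10^5 cells/mL in 12-well plates and attached overnight. Compound (0.1% v/v DMSO final) given 1 h before LPS 100 ng/mL for 24 h. Medium centrifuged to remove floating cells, then nitrite read by Griess kit. Mean ± SEM from three experiments.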

[12] = tested on: Microglia; assay: Anti-neuroinflammatory activity in primary mouse microglia cells assessed as reduction in LPS-induced IL-12p35 mRNA expression at 100 uM preincubated for 1 hr followed by LPS treatment for 2 hrs by qPCR analysis; format: functional, cell-based; conditions: time 3.0 hrs; method in brief: as §2
[13] = tested on: Microglia; assay: Anti-neuroinflammatory activity in primary mouse microglia cells assessed as reduction in LPS-induced IL-1beta mRNA expression at 100 uM preincubated for 1 hr followed by LPS treatment for 4 hrs by qPCR analysis; format: functional, cell-based; conditions: time 5.0 hrs; method in brief: as §2
[14] = tested on: Microglia; assay: Anti-neuroinflammatory activity in primary mouse microglia cells assessed as reduction in LPS-induced GM-CSF mRNA expression at 100 uM preincubated for 1 hr followed by LPS treatment for 2 hrs by qPCR analysis; format: functional, cell-based; conditions: time 3.0 hrs; method in brief: as §2
[15] = tested on: Microglia; assay: Anti-neuroinflammatory activity in primary mouse microglia cells assessed as reduction in LPS-induced IL-23p19 mRNA expression at 100 uM preincubated for 1 hr followed by LPS treatment for 2 hrs by qPCR analysis; format: functional, cell-based; conditions: time 3.0 hrs; method in brief: as §2
[16] = tested on: Microglia; assay: Anti-neuroinflammatory activity in primary mouse microglia cells assessed as reduction in LPS-induced TNF mRNA expression at 100 uM preincubated for 1 hr followed by LPS treatment for 2 hrs by qPCR analysis; format: functional, cell-based; conditions: time 3.0 hrs; method in brief: as §2
[17] = tested on: Microglia; assay: Anti-neuroinflammatory activity in primary mouse microglia cells assessed as reduction in LPS-induced GM-CSF mRNA expression at 100 uM preincubated for 1 hr followed by LPS treatment for 4 hrs by qPCR analysis; format: functional, cell-based; conditions: time 5.0 hrs; method in brief: as §2
[18] = tested on: Microglia; assay: Anti-neuroinflammatory activity in primary mouse microglia cells assessed as reduction in LPS-induced IL-1beta mRNA expression at 100 uM preincubated for 1 hr followed by LPS treatment for 2 hrs by qPCR analysis; format: functional, cell-based; conditions: time 3.0 hrs; method in brief: as §2
[19] = tested on: BV-2; assay: Anti-neuroinflammatory activity in mouse BV2 cells assessed as inhibition of LPS-induced TNF-alpha production by measuring TNF-alpha level at 1 uM preincubated for 1 hr followed by LPS stimulation and measured after 24 hrs by ELISA (reference value: 100 +/- 0%); format: functional; set-up: scale not given: the % may be the effect or the level left; conditions: time 25 hrs; method in brief: as §1

| SMILES | TNF-alpha level (% of LPS control) [1] | other results |
| --- | --- | --- |
| COc1cccc(OC)c1CN1CCc2ccccc2C1 | 78% |  |
| COc1ccc(CN2CCc3cc4c(cc3C2)OCO4)c(OC)c1 | 103% |  |
| FC(F)(F)c1ccc(CN2CCc3cc4c(cc3C2)OCO4)cc1 | 102% |  |
| COc1cc(CN2CCc3cc4c(cc3C2)OCO4)cc(OC)c1 | 89% |  |
| COc1ccc2c(c1)CN(Cc1c(OC)cccc1OC)CC2 | 82% |  |
| COc1cccc(CN2CCc3cc4c(cc3C2)OCO4)c1 | 78% |  |
| COc1ccc(CN2CCc3cc4c(cc3C2)OCO4)cc1 | 88% |  |
| COc1ccc(CC2c3cc4c(cc3CC[N+]2(C)C)OCO4)cc1OC.[I-] (centres undefined) | 97% |  |
| COc1ccc2c(c1OC)CN1CCc3cc4c(cc3C1C2)OCO4 (centres undefined) [TETRAHYDROBERBERINE] | 45% |  |
| COc1cccc(CN2CCc3cc4c(cc3C2)OCO4)c1OC | 61% |  |
| COc1cccc(OC)c1C(=O)N1CCc2cc3c(cc2C1)OCO3 | 73% |  |
| Cc1cccc(C)c1CN1CCc2cc3c(cc2C1)OCO3 | 101% |  |
| COc1ccccc1CN1CCc2cc3c(cc2C1)OCO3 | 78% |  |
| COc1cccc(OC)c1CN1CCc2cc3c(cc2C1)OCO3 | 39% | Activity [2]: Dose-dependent effect; Activity [3]: inactive; Activity [4]: Active; Activity [5]: Dose-dependent effect; Activity [6]: Active; Activity [7]: inactive; Activity [8]: Active; Activity [9]: Active; Activity [10]: inactive; Activity [11]: Dose-dependent effect; Activity [12]: Active; Activity [13]: Active; Activity [14]: Active; Activity [15]: Active; Activity [16]: inactive; Activity [17]: Active; Activity [18]: Active |
| COc1ccc2c(c1)CCN(Cc1c(OC)cccc1OC)C2 | 64% |  |
| COc1ccc(CC2c3cc4c(cc3CCN2C)OCO4)cc1OC (centres undefined) | 77% |  |
| c1ccc(CN2CCc3cc4c(cc3C2)OCO4)cc1 | 90% |  |
| COc1ccc(CC2NCCc3cc4c(cc32)OCO4)cc1OC (centres undefined) | 77% |  |
| COc1ccc2c(c1OC)C[N+]1(Cc3ccccc3)CCc3cc4c(cc3C1C2)OCO4.[Br-] (centres undefined) | 22% |  |
| COc1ccc2cc3[n+](cc2c1OC)CCc1cc2c(cc1-3)OCO2.[Cl-] [BERBERINE CHLORIDE] |  | Activity [19]: 25% |
| COc1cccc(CN2CCc3ccccc3C2)c1OC | 95% |  |
| Clc1cccc(Cl)c1CN1CCc2cc3c(cc2C1)OCO3 | 107% |  |
